This note sets out measurements from ChEMBL document CHEMBL4219223, “Rational design of pyridyl derivatives of vanillin for the treatment of sickle cell disease” (2018).

Assay [1] has as its target T1, Hemoglobin HbA (Homo sapiens) (UniProt P69905+P68871). Nature of the assay: Inhibition of sickle hemoglobin polymerization in human whole blood assessed as formation of high oxygen affinity schiff-base adducts by HPLC method. It counts as protein-complex assay. The note with it: TDE = time-dependent effect. In short, it runs like this:
(§1)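 Normal donor whole blood (30% hematocrit) or purified Hb (1.56 mM) incubated with compound (0.5, 1.0, 2.0 mM) at 37°C with shaking at 140 rpm for up to 24 h. Samples taken at 0.5, 1, 2, 4, 8, 12 and 24 h and quenched with cyanoborohydride/borohydride to fix Schiff-base adducts. Adducts quantified by cation-exchange HPLC. Peak read from the %modification-vs-time curve; AUC(0–24) by linear trapezoidal rule.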

Assay [2] has as its target T1, Hemoglobin HbA (Homo sapiens). The experiment in a line: Inhibition of sickle hemoglobin polymerization in human homozygous sickle red blood cells assessed as formation of high oxygen affinity schiff-base adducts at 1 mM incubated under air for 1 hr followed by 2 hrs incubation under hypoxic condition by HPLC method relative to control. More on the design: scale not given: the % may be the effect or the level left. The procedure, abridged:
(§2)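 Lysates from SS cells (20% hematocrit) exposed to 0.5, 1.0 or 2.0 mM compound, 1 h air then 2 h 4% O2 at 37°C. Cells washed in PBS and lysed hypotonically. Hb S adduct percentage taken from weak cation-exchange HPLC elution patterns (Poly CAT A column). Mean ± SD of three biological replicates.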

For assay [3] the target is unchanged. The experiment in a line: Induction of R-state stabilization of Hb in human homozygous sickle red blood cells assessed as change in oxygen pressure at which hemolysates are 50% saturated with oxygen at 2 mM incubated under air for 1 hr followed by 2 hrs incubation under hypoxic condition by oxygen equilibrium curve analysis relative to control. The procedure, abridged: (§3)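 SS cells (20% hematocrit) given 0.5–2.0 mM compound, 1 h in air at 37°C, then 2 h hypoxia (4% O2) at 37°C. Cells washed in PBS and lysed hypotonically. About 100 μL clarified lysate placed in 4 ml 0.1 M potassium phosphate, pH 7.0, and read on a Hemox analyzer. ΔP50 = (P50 untreated − P50 treated)/P50 untreated × 100, relative to DMSO controls. Three biological replicates.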

Assay [4] shares this target. The experiment in a line: Inhibition of sickle hemoglobin polymerization in human homozygous sickle red blood cells assessed as formation of high oxygen affinity schiff-base adducts at 0.5 mM incubated under air for 1 hr followed by 2 hrs incubation under hypoxic condition by HPLC method relative to control. More on the design: scale not given: the % may be the effect or the level left. In short, it runs like this: as §2

For assay [5], the system named is Erythrocyte. Nature of the assay: Antisickling activity in human homozygous sickle red blood cells at 1 mM incubated for 2 hrs under hypoxic condition relative to control. It counts as functional. In short, it runs like this: (§4)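 Sickle (SS) red cell suspensions at 20% hematocrit, with or without compound (0.5, 1.0, 2.0 mM; DMSO <2% final, also in controls), held in air at 37°C for 1 h, then under 4% O2/96% N2 at 37°C for 2 h. Aliquots fixed in 2% glutaraldehyde without air exposure; sickling scored on bright-field images at 40x. Mean ± SD, three biological replicates.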

The target in assay [6] is T1, Hemoglobin HbA (Homo sapiens). The experiment in a line: Induction of R-state stabilization of Hb in human homozygous sickle red blood cells assessed as change in oxygen pressure at which hemolysates are 50% saturated with oxygen incubated under air for 1 hr followed by 2 hrs incubation under hypoxic condition by oxygen equilibrium curve analysis. The procedure, abridged:
as §3

The subject of assay [7] is Erythrocyte. The experiment in a line: Antisickling activity in human homozygous sickle red blood cells at 2 mM incubated for 2 hrs under hypoxic condition relative to control. It counts as functional. The procedure, abridged: as §4
Assay [8] has as its target T1, Hemoglobin HbA (Homo sapiens). Nature of the assay: Induction of R-state stabilization of Hb in human homozygous sickle red blood cells assessed as change in oxygen pressure at which hemolysates are 50% saturated with oxygen at 1 mM incubated under air for 1 hr followed by 2 hrs incubation under hypoxic condition by oxygen equilibrium curve analysis relative to control. The procedure, abridged:
as §3

In assay [9] the test system is Erythrocyte. The experiment in a line: Antisickling activity in human homozygous sickle red blood cells at 0.5 mM incubated for 2 hrs under hypoxic condition relative to control. It counts as functional. The procedure, abridged: as §4
The target of assay [10] is T1, Hemoglobin HbA (Homo sapiens). Nature of the assay: Inhibition of sickle hemoglobin polymerization in human homozygous sickle red blood cells assessed as formation of high oxygen affinity schiff-base adducts incubated under air for 1 hr followed by 2 hrs incubation under hypoxic condition by HPLC method. The procedure, abridged: as §2
The target is the same in assay [11]. Nature of the assay: Induction of R-state stabilization of Hb in human homozygous sickle red blood cells assessed as change in oxygen pressure at which hemolysates are 50% saturated with oxygen at 0.5 mM incubated under air for 1 hr followed by 2 hrs incubation under hypoxic condition by oxygen equilibrium curve analysis relative to control. In short, it runs like this:
as §3

Assay [12] has the same target. Nature of the assay: Inhibition of sickle hemoglobin polymerization in human homozygous sickle red blood cells assessed as formation of high oxygen affinity schiff-base adducts at 2 mM incubated under air for 1 hr followed by 2 hrs incubation under hypoxic condition by HPLC method relative to control. More on the design: scale not given: the % may be the effect or the level left. The procedure, abridged: as §2

For assay [13], the system named is Erythrocyte. The experiment in a line: Antisickling activity in human homozygous sickle red blood cells incubated for 2 hrs under hypoxic condition. It counts as functional, cell-based. In short, it runs like this: as §4
In assay [14] the target is T1, Hemoglobin HbA (Homo sapiens). Nature of the assay: Inhibition of sickle hemoglobin polymerization in human cell free hemoglobin matrix assessed as formation of high oxygen affinity schiff-base adducts incubated for 90 mins by HPLC method relative to control. It counts as protein-complex assay. On the set-up: scale not given: the % may be the effect or the level left.

The target is the same in assay [15]. Nature of the assay: Inhibition of sickle hemoglobin polymerization in human whole blood assessed as formation of high oxygen affinity schiff-base adducts at 2 mM measured up to 24 hrs by HPLC method relative to control. It counts as protein-complex assay. More on the design: scale not given: the % may be the effect or the level left. The procedure, abridged:
as §1

For assay [16] the target is unchanged. The experiment in a line: Inhibition of sickle hemoglobin polymerization in human cell free hemoglobin matrix assessed as formation of high oxygen affinity schiff-base adducts incubated for 60 to 90 mins by HPLC method relative to control. It counts as protein-complex assay. More on the design: scale not given: the % may be the effect or the level left.
Assay [17] has the same target. Nature of the assay: Inhibition of sickle hemoglobin polymerization in human whole blood assessed as formation of high oxygen affinity schiff-base adducts at 2 mM measured after 24 hrs by HPLC method relative to control. It counts as protein-complex assay. More on the design: scale not given: the % may be the effect or the level left. In short, it runs like this:
as §1

The target is the same in assay [18]. Nature of the assay: Inhibition of sickle hemoglobin polymerization in human whole blood assessed as formation of high oxygen affinity schiff-base adducts at 2 mM after 2 hrs by HPLC method relative to control. It counts as protein-complex assay. On the set-up: scale not given: the % may be the effect or the level left. In short, it runs like this: as §1
Assay [19] has the same target. Nature of the assay: Inhibition of sickle hemoglobin polymerization in human whole blood assessed as formation of high oxygen affinity schiff-base adducts at 2 mM measured at 2 hrs by HPLC method relative to control. More on the design: scale not given: the % may be the effect or the level left. It counts as protein-complex assay. The procedure, abridged:
as §1

For assay [20] the target is unchanged. The experiment in a line: Inhibition of sickle hemoglobin polymerization in human whole blood assessed as formation of high oxygen affinity schiff-base adducts at 2 mM measured at 12 hrs by HPLC method relative to control. It counts as protein-complex assay. On the set-up: scale not given: the % may be the effect or the level left. In short, it runs like this: as §1

T1 sequence (P68871 2-147 partner limits assumed): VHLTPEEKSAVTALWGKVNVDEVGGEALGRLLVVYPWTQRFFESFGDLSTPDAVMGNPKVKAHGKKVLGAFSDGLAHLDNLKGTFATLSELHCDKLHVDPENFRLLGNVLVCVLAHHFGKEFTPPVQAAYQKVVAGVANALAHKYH
T1 sequence (P69905 2-142 limits assumed): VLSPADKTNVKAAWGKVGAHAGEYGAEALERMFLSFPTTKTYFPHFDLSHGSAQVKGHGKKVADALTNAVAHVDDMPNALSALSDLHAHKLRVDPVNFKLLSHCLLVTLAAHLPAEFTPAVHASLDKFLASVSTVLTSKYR

For the molecule `COc1cc(C=O)ccc1O` [VANILLIN], the Activity entry in [1] was “Tde”; in [2], 5.6%; in assay [3], 21%; in assay [4], 3.3%; in [6], “Dose-dependent effect”; in assay [8] it was 10.6%. In addition, the Activity result in [10] is “Dose-dependent effect”; in assay [11], 1.2%; in [12] it was 12%; with Erythrocyte [13] it was “Dose-dependent effect”. Moreover, the inhibition (commonly the change of the read-out against control, counted positive when it falls) at 1000 µM with Erythrocyte [5] was found to be 7.3%. The inhibition at 2000 µM in the assay with Erythrocyte [7] worked out at 7.3%. Moreover, at 500 µM the inhibition with Erythrocyte [9] was 4.2%.
For `COc1ccc(C=O)c(OCc2ccccn2)c1`, the Activity entry was “Tde” in assay [1]; 24.8% in assay [2]; 34.2% in assay [3]; 12% in assay [4]; 50% in [14]; “Dose-dependent effect” in [6]. Also, the Activity was 60% in assay [15]; 20.9% in assay [8]; “Dose-dependent effect” in assay [10]; 8.1% in assay [11]; 51.6% in [12]; “Dose-dependent effect” in the assay with Erythrocyte [13]. 1000 µM produced 13.5% inhibition in the assay with Erythrocyte [5]. Also, the inhibition at 2000 µM in the assay with Erythrocyte [7] stood at 51.3%. In the assay on Erythrocyte [9], this molecule returned an inhibition at 500 µM of 7.6%.
In the case of `COc1ccc(OCc2cccnc2)c(C=O)c1`, the Activity entry in assay [1] is “Tde”; in [2], 79%; in assay [3] it was 75.8%; in assay [16], 100%; in assay [17], 25%; in assay [6], “Dose-dependent effect”. Besides, the Activity in assay [18] was 50%; in [15] it was 25%; in assay [8], 49.2%; in [10], “Dose-dependent effect”; in assay [19] it was 50%; in [11], 24.8%. For the same molecule, the Activity in assay [12] is 100%; in the assay on Erythrocyte [13], “Dose-dependent effect”. In the assay on Erythrocyte [5], this molecule displayed an inhibition at 1000 µM of 59.5%. Moreover, at 2000 µM the inhibition with Erythrocyte [7] was 90.5%. In the assay on Erythrocyte [9], the inhibition at 500 µM was found to be 14.9%.
`COc1ccc(OCc2ccccn2)c(C=O)c1`: the Activity entry in [1] is “Tde”; in assay [2], 55.3%; in assay [3] it was 61.4%; in assay [20], 50%; in [4], 26.3%; in assay [16], 100%. Moreover, the Activity in assay [17] is 45%; in assay [6] it was “Dose-dependent effect”; in assay [8] it was 38.1%; in assay [10], “Dose-dependent effect”; in assay [11], 22%; in [12], 79.5%. The Activity entry in the assay with Erythrocyte [13] was “Dose-dependent effect”. Besides, the inhibition at 1000 µM with Erythrocyte [5] stood at 64.8%. Moreover, in the assay on Erythrocyte [7], the inhibition at 2000 µM was 90.3%. The inhibition at 500 µM in the assay on Erythrocyte [9] was 24.3%.
For the molecule `COc1ccc(OCc2ccncc2)c(C=O)c1`, the Activity entry in assay [1] was “Tde”; in [2], 58.7%; in assay [3] it was 55.6%; in assay [4] it was 32.8%; in [16], 100%; in assay [17], 15%. Moreover, the Activity entry in assay [6] is “Dose-dependent effect”; in assay [18], 45%; in assay [15] it was 15%; in [8], 31.5%; in [10] it was “Dose-dependent effect”; in [19], 50%. The results for the Activity (in [11]; in [12]; in the assay with Erythrocyte [13]) were 7.9%, 82.5% and “Dose-dependent effect”, respectively. In the assay on Erythrocyte [5], the inhibition at 1000 µM is 60.4%. Moreover, in the assay on Erythrocyte [7], the inhibition at 2000 µM is 85.9%. The inhibition at 500 µM in the assay on Erythrocyte [9] came out at 21.7%.
